The test system of data set [1] is Salmonella typhimurium. In words: Antibacterial activity against Salmonella enterica serovar Typhimurium TT16729 at 20 uM to 40 uM. It is filed as functional, organism-based. Particulars: Salmonella enterica subsp. enterica serovar Typhimurium.
Data set [2] relates to Salmonella typhimurium. As to the kind of experiment: Antibacterial activity against Salmonella enterica serovar Typhimurium TT16729 assessed as inhibition of SPI1 protein secretion T3SS-mediated invasion in MDCK cells at 20 uM. Particulars: Salmonella enterica subsp. enterica serovar Typhimurium. Format: functional, organism-based. An outline of the steps: (§1)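 Bacteria grown in LB (overnight, then 1:10 subculture 3 h, 37°C, closed tubes) with compound at 20 µM or DMSO, then seeded on MDCK cells in HEPES-DMEM, MOI 10:1. Gentamicin 50 µg/ml for 45 min; cells lysed at 2 h with 0.5% deoxycholate; invasion = CFU at 2 h / CFU seeded, as percentage of input.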

For data set [3], the system named is Salmonella typhimurium. As to the kind of experiment: Antibacterial activity against Salmonella enterica serovar Typhimurium TT16729 assessed as reduction in expression of bacterial cell bound flagellin at 40 uM by SDS-PAGE. It is filed as functional, organism-based. The conditions noted are these: Salmonella enterica subsp. enterica serovar Typhimurium. An outline of the steps: (§2)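 Bacteria grown 16–18 h in LB with compound (40 or 80 µM) or DMSO; flagellin released by 150 mM NaCl/10 mM HCl for 5 min at room temperature, bacteria removed by centrifugation, supernatant proteins TCA-precipitated and run on 9% SDS-PAGE; loading normalized by OD600.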

Data set [4] concerns Salmonella typhimurium. As to the kind of experiment: Antibacterial activity against Salmonella enterica serovar Typhimurium TT16729 motility assessed as reduction of swimming zone on soft agar plates at 40 uM. Format: functional, Salmonella enterica subsp. enterica serovar Typhimurium. The gist of the method: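 Swimming motility on soft agar (tryptone 10 g/liter, NaCl 5 g/liter, 0.3% agar) prepared 1 day ahead, compound at 40 µM final; 20 µl overnight culture inoculated into agar; zone diameter read after 8 h at 37°C.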

Data set [5] concerns MDCK. As to the kind of experiment: Cytotoxicity against MDCK cells at 20 uM to 40 uM. It is filed as cell-based, Canis lupus familiaris. Particulars: dog.
The subject of data set [6] is Salmonella typhimurium. In words: Inhibition of Salmonella enterica serovar Typhimurium TT16729 invasion in MDCK cells at 20 uM by gentamycin protection assay. The conditions noted are these: Salmonella enterica subsp. enterica serovar Typhimurium. Format: functional, organism-based. The gist of the method: as §1
In data set [7] the test system is Salmonella typhimurium. As to the kind of experiment: Antibacterial activity against Salmonella enterica serovar Typhimurium 14028 assessed as increase in sseJ-HA fusion protein secretion in bacterial cell containing fraction at 20 and 40 uM by immunoblotting. Particulars: Salmonella enterica subsp. enterica serovar Typhimurium. It is filed as functional, organism-based. The gist of the method: (§3)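 Strain 14028 grown overnight in low-pH minimal medium MM5.8 (SPI2-inducing) with compound or DMSO control; whole cells, hexadecane-extractable fraction and cell-free supernatant separated, volumes normalized by OD600, supernatant proteins TCA-precipitated; SseJ-HA detected by immunoblot on 12% SDS-PAGE with anti-HA monoclonal antibody (1:1,000) and chemiluminescence.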
A general note: Immunoblotting shows a protein as a band on a membrane.

Data set [8] relates to Salmonella typhimurium. In words: Antibacterial activity against Salmonella enterica serovar Typhimurium TT16729 in mouse RAW264.7 cells assessed as increase in nitric oxide level at 40 uM after 16 hrs. Particulars: Salmonella enterica subsp. enterica serovar Typhimurium. Format: functional, organism-based. The gist of the method: (§4)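 Opsonized bacteria infect RAW264.7 macrophages (MOI 10:1, gentamicin protection); compound or DMSO present in media from 1 h postinfection. Nitrite accumulated in culture medium at 16 h postinfection measured with Griess reagent (OD525), converted to µM against sodium nitrite standards.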

The subject of data set [9] is Salmonella typhimurium. In words: Antibacterial activity against Salmonella enterica serovar Typhimurium 14028 in mouse RAW264.7 cells assessed as increase in nitric oxide level at 40 uM after 16 hrs. Format: functional, organism-based. The conditions noted are these: Salmonella enterica subsp. enterica serovar Typhimurium. The gist of the method:
as §4

Data set [10] concerns Salmonella typhimurium. In words: Antibacterial activity against Salmonella enterica serovar Typhimurium 14028 in mouse RAW264.7 cells assessed as reduction of intracellular bacterial replication at 40 uM after 16 hrs. It is filed as functional, organism-based. The conditions noted are these: Salmonella enterica subsp. enterica serovar Typhimurium. An outline of the steps: (§5)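 RAW264.7 cells in RPMI/10% FBS infected at MOI 10:1 with LB-agar-grown, mouse-serum-opsonized bacteria; gentamicin 50 µg/ml for 45 min, then 10 µg/ml. Compound added to killing and maintenance media from 1 h postinfection onward. Hypotonic lysis at 2 and 16 h; growth yield = CFU 16 h / CFU 2 h.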

Data set [11] relates to Salmonella typhimurium. In words: Antibacterial activity against Salmonella enterica serovar Typhimurium TT16729 in mouse RAW264.7 cells assessed as reduction of intracellular bacterial replication at 40 uM after 16 hrs. It is filed as functional, organism-based. Particulars: Salmonella enterica subsp. enterica serovar Typhimurium. An outline of the steps: as §5
The test system of data set [12] is Salmonella typhimurium. As to the kind of experiment: Antibacterial activity against Salmonella enterica serovar Typhimurium 14028 assessed as inhibition of sseJ-HA fusion protein secretion by immunoblotting. The conditions noted are these: Salmonella enterica subsp. enterica serovar Typhimurium.
For data set [13], the system named is RAW264.7. In words: Effect on nitric oxide production in mouse RAW264.7 cells. Format: functional, cell-based.
Data set [14] deals with Salmonella typhimurium. As to the kind of experiment: Antibacterial activity against Salmonella enterica serovar Typhimurium TT16729 expressing SPI1 effector protein assessed as localization of SipB-beta-lactamase fusion protein in osmotic shock sample at 20 uM by immunoblotting. It is filed as functional, organism-based. Particulars: Salmonella enterica subsp. enterica serovar Typhimurium.

Data set [15] has as its system Salmonella typhimurium. In words: Antibacterial activity against Salmonella enterica serovar Typhimurium TT16729 assessed as decrease in spvA-lacZ expression at 40 uM. It is filed as functional, organism-based. Particulars: Salmonella enterica subsp. enterica serovar Typhimurium.
The subject of data set [16] is Salmonella typhimurium. As to the kind of experiment: Antibacterial activity against Salmonella enterica serovar Typhimurium TT16729 assessed as decrease in transcription of lacZ-prgH at 40 uM. It is filed as functional, organism-based. The conditions noted are these: Salmonella enterica subsp. enterica serovar Typhimurium.
In data set [17] the test system is Salmonella typhimurium. In words: Antibacterial activity against Salmonella enterica serovar Typhimurium TT16729 assessed as decrease in transcription of lacZ-hilA at 40 uM. Particulars: Salmonella enterica subsp. enterica serovar Typhimurium. It is filed as functional, organism-based.
Data set [18] relates to Salmonella typhimurium. As to the kind of experiment: Antibacterial activity against Salmonella enterica serovar Typhimurium TT16729 assessed as decrease in transcription of lacZ-sipC at 40 uM. Particulars: Salmonella enterica subsp. enterica serovar Typhimurium. It is filed as functional, organism-based.
Data set [19] relates to Salmonella typhimurium. As to the kind of experiment: Antibacterial activity against Salmonella enterica serovar Typhimurium 14028 assessed as reduction in sseJ-HA fusion protein secretion in hexadecane extracted fraction at 20 and 40 uM by immunoblotting. Format: functional, organism-based. Particulars: Salmonella enterica subsp. enterica serovar Typhimurium. An outline of the steps:
as §3

In data set [20] the test system is Salmonella typhimurium. As to the kind of experiment: Antibacterial activity against Salmonella enterica serovar Typhimurium TT16729 expressing SPI1 effector protein assessed as increase in beta-lactamase activity in cytosolic fraction at 20 uM by immunoblotting. Format: functional, organism-based. Particulars: Salmonella enterica subsp. enterica serovar Typhimurium. The gist of the method: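 TT16729 carrying pAUN-1 (SipB–β-lactamase fusion) grown to invasiveness in kanamycin LB, then 2 h in DMEM with kanamycin, L-glutamine and HEPES; compound 20 µM in all steps, DMSO control. Cells lysed (freeze-thaw, lysozyme 1 mg/ml 1 h 4°C, sonication), 5,000 x g clearing, then 50,000 x g 1 h. Cytosolic fraction assayed by nitrocefin (50 µg/ml, PBS) cleavage at A486, per min per OD600 or µg protein.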

For data set [21], the system named is Salmonella typhimurium. In words: Antibacterial activity against Salmonella enterica serovar Typhimurium TT16729 assessed as reduction in expression of bacterial cell bound flagellin at 80 uM by SDS-PAGE. It is filed as functional, organism-based. The conditions noted are these: Salmonella enterica subsp. enterica serovar Typhimurium. The gist of the method:
as §2

In data set [22] the test system is Salmonella typhimurium. In words: Antibacterial activity against Salmonella enterica serovar Typhimurium TT16729 infected mouse RAW264.7 cells assessed as increase in nitric oxide level at 40 uM after 16 hrs in presence of tetracyclin. It is filed as functional, organism-based. Particulars: Salmonella enterica subsp. enterica serovar Typhimurium. An outline of the steps:
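RAW264.7 cells infected with opsonized strain TT16729 (MOI 10:1, gentamicin protection), compound in medium from 1 h postinfection; bacterial protein synthesis blocked with tetracycline at 2 h postinfection. Medium nitrite measured at 16 h by Griess reagent (OD525) against sodium nitrite standards.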

Data set [23] concerns Salmonella typhimurium. In words: Antibacterial activity against Salmonella enterica serovar Typhimurium 14028 in mouse RAW264.7 cells assessed as reduction of nitric oxide level at 40 uM after 16 hrs. Format: functional, organism-based. Particulars: Salmonella enterica subsp. enterica serovar Typhimurium. An outline of the steps: as §4
In data set [24] the test system is Salmonella typhimurium. In words: Antibacterial activity against Salmonella enterica serovar Typhimurium TT16729 in mouse RAW264.7 cells assessed as increase in intracellular bacterial replication at 40 uM after 16 hrs. Format: functional, organism-based. The conditions noted are these: Salmonella enterica subsp. enterica serovar Typhimurium. An outline of the steps: as §5

Activity calls are given as the source filed them. The rule behind the calls is not given here.

As to `O=C(N/N=C/c1cc(Br)ccc1O)c1cccnc1`, the outcome in data set [1] was inactive. Further, the result in data set [2], in [3] and in [6] was Active. Besides, the Activity in data set [4] is 2.4 cm; in [5] it was “Non-toxic”.

For `O=C(N/N=C/c1cc(Br)cc(Br)c1O)c1cccnc1`, the outcome in data set [7], in data set [1], in data set [13] and in data set [14] was inactive. Also, the outcome in data set [8], in [9], in data set [2], in data set [10], in data set [11] and in [12] was Active. For the same molecule, the outcome in data set [15], in [16], in data set [17], in [18], in data set [19] and in data set [6] was Active. Besides, the outcome in data set [20] was Active. Further, the Activity in [4] is 2.7 cm; in data set [5], “Non-toxic”.

For the molecule `O=C(N/N=C/c1ccc(O)c(O)c1O)c1ccco1`, the result in [1] was inactive. The result in data set [2] and in data set [6] was Active. The results for the Activity in [4] and in [5] were 2.9 cm and “Non-toxic”, respectively.

Take `CCOc1cccc(/C=N/NC(=O)C(N)=O)c1O`: the result in [1] and in data set [21] was inactive. The result in data set [2] and in data set [6] was Active. The Activity was 2.7 cm in [4] and “Non-toxic” in data set [5].

`O=C(N/N=C/c1cc(Br)cc(Br)c1O)c1ccc([N+](=O)[O-])cc1`: in data set [1], the outcome was inactive. The outcome in data set [2] and in [6] was Active. Besides, the Activity is reported as 2.9 cm in [4] and “Non-toxic” in [5].

Regarding `O=C(N/N=C/c1c(O)ccc2ccccc12)c1ccc(Cl)cc1`, the outcome in data set [22], in [2], in data set [12], in data set [23], in data set [24] and in [19] was Active. In data set [6], the result was Active. Moreover, the outcome in data set [7], in data set [1] and in data set [13] was inactive. Further, the Activity in data set [4] is listed as 3.1 cm; in data set [5] it was “Non-toxic”.

Consider `NC(=O)C(=O)N/N=C/c1cc(Br)ccc1O`, for which, in [1], the result was inactive. For the same molecule, the outcome in data set [2], in data set [3], in data set [21] and in [6] was Active. Besides, the Activity in [4] is 1.7 cm; in [5] it was “Non-toxic”.

Consider `O=C(N/N=C/c1ccc(O)c(O)c1O)c1ccccc1`, for which the result in [1] was inactive. The outcome in data set [2] and in data set [6] was Active. Also, the Activity is listed as 3.3 cm in [4] and “Non-toxic” in data set [5].

On to `O=C(N/N=C/c1cc(Cl)cc(Cl)c1O)c1ccccc1`, for which the outcome in data set [1] was inactive. For the same molecule, the outcome in data set [2] and in [6] was Active. Besides, the Activity in data set [4] is listed as 2.7 cm; in data set [5], “Non-toxic”.
